The record followed here is ChEMBL document CHEMBL4513216, “Probing the Open Global Health Chemical Diversity Library for Multistage-Active Starting Points for Next-Generation Antimalarials” (ACS Infect Dis, 2020).

This data set in a line: Toxicity liver stage against HepG2, at 10uM. It is filed as cell-based. On the set-up: test concentration 10 uM, cell line HepG2-A16-CD81EGFP. As to conditions: human, HepG2-A16-CD81EGFP cells; read-out: INHIBITION
Put shortly: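 Uninfected HepG2-A16-CD81EGFP cells, 3 × 10^3 per well, 1536-well, plated on prespotted compound at 10 μM final, parasite-free screening media added to match infected plates; puromycin 10 μM positive, DMSO 0.5% negative; run in parallel with 48 h PbLuc assay at 37 °C, 5% CO2; viability by CellTiter-Glo luminescence, normalized to controls.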
`COCC1c2nnn(CC3CC3)c2CCN1C(=O)c1ccncn1` (stereo unspecified): the cytotoxicity at 10 µM was -132%. Next, `CC1=N[C@@]2(CC[C@@H]3CN(Cc4ccccc4F)C[C@@H]32)C(=O)N1C`: 3.76%. Regarding `c1ccc(N2CCOCC3(CCCN(c4nccs4)C3)C2)nc1` (stereo unspecified), the cytotoxicity at 10 µM is -104%.

For `O=c1[nH]nc2nc(N3CCCC3)ccn12`, the cytotoxicity at 10 µM is -6.07%. Next, `CCNS(=O)(=O)c1cnccc1N1CCN(CCO)CC1`: 3.6%. `O=c1c2cnc(N3CCCCC3)nc2ccn1-c1ccccc1`: the cytotoxicity at 10 µM was -10.1%. Next, `CN(C)S(=O)(=O)N1CC[C@@H]2CN(Cc3cnn(C)c3)C[C@@H]2C1`: 13.5%; `CCCn1c(SCC(N)=O)nnc1-c1csc2c1CCCC2`: -1.42%. Next, `Cc1nn(C)c2c(N(C)Cc3ccco3)nc(C3CC3)nc12`: 1.58%; `CCn1ccc(NS(=O)(=O)c2cccc(COC)c2)n1`: -5.41%. Regarding `N#Cc1cn[nH]c1NCc1cc(I)cc(I)c1O`, the cytotoxicity at 10 µM amounted to 1.11%.

Regarding `CCC(O)Cn1nc(-c2ccc(C(=O)O)cc2)cc1-c1cccc(F)c1` (stereo unspecified), the cytotoxicity at 10 µM turned out to be 8.17%. The result for `O=C(Nc1cccnc1N1CCSCC1)c1cc2c(s1)CCCCC2` reads -3.25%; that for `O=C(Nc1cccc(N2CCCC2)c1)N[C@H](CCO)c1ccccc1`, -4.52%; that for `CN(Cc1cccs1)Cc1nnsc1Cl`, -5.65%.

As for `CS(=O)(=O)CCCNc1cccc(COC2CCCCC2)c1`, the cytotoxicity at 10 µM was 9.5%. Take `COc1ccccc1CNC(=O)C(C)N1CC(n2cc(C)cn2)C1` (stereo unspecified): the cytotoxicity at 10 µM amounted to 6.15%. `CCOC(=O)NC(CNC(=O)c1cn(C)cn1)CC(C)C` (stereo unspecified): the cytotoxicity at 10 µM is -5.35%. In the case of `CC1CCCN(C(=O)Nc2cccc(CN3CCOC3=O)c2)C1` (stereo unspecified), the cytotoxicity at 10 µM was determined as 18.3%. The result for `COCC(=O)NCCCn1nc2ccccn2c1=O` reads 11.8%. As for `NC(=O)c1ccc(CN2CCC(N3CCCCC3)CC2)cc1`, the cytotoxicity at 10 µM is -7.55%.

As for `[O-][S+](Cc1c(F)cccc1Cl)Cc1nnnn1C1CC1` (stereo unspecified), the cytotoxicity at 10 µM came to 0.0902%. Next, `CN(C)S(=O)(=O)c1cccc(NC(=O)Cc2ccon2)c1`: 9.48%. In the case of `CCOc1cc(C(=O)N2CC=C(c3ccc(O)cc3)CC2)ccn1`, the cytotoxicity at 10 µM was -4.89%. Next, `Cc1nc(C2CCCN(c3ncc(Br)cn3)C2)no1` (stereo unspecified): -0.598%. Next, `C[C@@H]1CN(C(=O)Nc2cccc(OC(F)F)c2)CC(C(N)=O)O1` (stereo partly specified): 5.52%; `Cc1cc(C(=O)Nc2nnn[nH]2)ccc1I`: -2.08%; `O=S(=O)(CCNCCn1cccn1)c1ccccc1`: 11.5%. Next, `CCCN(CCN(C)C)C(=O)Cc1cn2ccsc2n1`: 0.27%; `Cc1noc(C)c1CN1CCN(C(=O)Cn2cncn2)CC1`: -3.52%. As to `Cc1nc(NC(=O)CN2CCc3c(nc(C(C)C)n3C)C2)sc1C`, the cytotoxicity at 10 µM was -9.52%. The result for `Cn1cc(CC2CCN(C(=O)NCc3cn4ccsc4n3)C2)cn1` (stereo unspecified) reads -5.57%. On to `O=C(NCCn1cccc1)C1CCN(C2CCCCC2)CC1`, for which the cytotoxicity at 10 µM was -0.467%. Take `Cc1nc2c(c(=O)n1C)CCN(Cc1cc3cc[nH]c3cn1)CC2`: the cytotoxicity at 10 µM is -9.56%. The result for `CC(=O)c1cccc(CN2CCCC23CCN(c2ccccn2)CC3)c1` reads -15.4%; that for `CCCC1COCCN1Cc1ccc(C(=O)O)cc1` (stereo unspecified), -139%. Next, `N#Cc1ccnc(NCc2cc3n(n2)CCCN(C(=O)C2CCC2)C3)c1`: -135%; `Cc1c[nH]c(CN2CCOC(c3ccc(Cl)c(Cl)c3)C2)c(C)c1=O` (stereo unspecified): 17.7%; `COc1ccc(CNC2CCC3(CCC(=O)N3)CC2)cc1` (stereo unspecified): 3.59%. For the compound `CCOCC1CN(CCOc2ccc(Cl)cc2)Cc2c1cnn2C` (stereo unspecified), the cytotoxicity at 10 µM is -109%.

As to `Cc1cccnc1N1CC2(CCN(Cc3cnn(C)c3)C2)C1`, the cytotoxicity at 10 µM is -5.99%.
